From article PMC4407950 (Journal of Clinical Pharmacology, 2014)
Where two headings read alike, the source gives them in different places.

Legend:
[1] = in the absence of added supplement; cited from earlier work
[2] = cited from earlier work
[3] = format: in vivo, human; conditions: for AUC(0–∞), ratio of geometric least-squares means (90% confidence interval) / C24, ratio of geometric least-squares means (90% confidence interval) / Cmax, ratio of geometric least-squares means (90% confidence interval) / reduction of plasma dolutegravir AUC(0–∞) / reduction of plasma dolutegravir C24 / reduction of plasma dolutegravir Cmax: fasted; for Tmax: human, plasma, oral, median (range)
Outline: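 Healthy adults were randomized to 2 cohorts of 4 treatments: test compound 50 mg single dose fasted, then with calcium supplement (1,200 mg) or iron supplement (324 mg) fasted, with a ~30% fat meal, or 2 h before the supplement fasted. Washout was ≥7 days. K2EDTA plasma was sampled predose to 48 h. Noncompartmental parameters were log-transformed and fitted by mixed model, giving geometric LS mean ratios with 90% CI.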

[4] = Safety evaluation; format: in vivo, human; conditions: for subjects who experienced AEs: six subjects
Outline: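 Subjects were housed from Day −1 to Day 3 of each crossover period. Each period included serum chemistry, hematology, urinalysis, vital signs and 12-lead ECG. Adverse events were monitored through the treatment phase and at follow-up 7–14 days after the last dose.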

[5] = Maalox 2 hours after dolutegravir administration
[6] = concurrent administration of Maximum Strength Maalox, fasted
[7] = Dolutegravir 2 h prior + CC, fasted vs. dolutegravir alone
[8] = Dolutegravir 2 h prior + FF, fasted vs. dolutegravir alone
[9] = Dolutegravir + CC, fasted vs. dolutegravir alone
[10] = Dolutegravir + CC, fed vs. dolutegravir + CC
[11] = Dolutegravir + CC, fed vs. dolutegravir alone
[12] = Dolutegravir + FF, fasted vs. dolutegravir alone
[13] = Dolutegravir + FF, fed vs. dolutegravir + FF
[14] = Dolutegravir + FF, fed vs. dolutegravir alone
[15] = co-administered with calcium carbonate 1,200 mg
[16] = co-administered with ferrous fumarate 324 mg

In the case of `C[C@@H]1CCO[C@H]2Cn3cc(C(=O)NCc4ccc(F)cc4F)c(=O)c(O)c3C(=O)N12` [Dolutegravir], the “increase of dolutegravir AUC by a moderate-fat meal” value (“increase of dolutegravir AUC” for short) [1] is given as 41%, the “decrease of dolutegravir mean AUC” value [2, 5] is given as 26% and the “decrease of dolutegravir mean C24” value [2, 5] is given as 30%. The “decrease of dolutegravir mean Cmax” value [2, 5] was 18%, the “effect of omeprazole on dolutegravir exposure” value ([2]; clinical study in humans) was “no effect” and the “decrease of dolutegravir mean AUC” value [2, 6] was 74%. The “decrease of dolutegravir mean C24” value [2, 6] was 74%, the “decrease of dolutegravir mean Cmax” value [2, 6] was 72% and the “AUC(0–∞), ratio of geometric least-squares means (90% confidence interval)” value (shortened to “AUC(0–∞), ratio … (90% confidence interval)”) [3, 7] was 0.94 (0.72, 1.23). The “C24, ratio of geometric least-squares means (90% confidence interval)” value (shortened to “C24, ratio … (90% confidence interval)”) [3, 7] was 0.90 (0.68, 1.19), the “Cmax, ratio of geometric least-squares means (90% confidence interval)” value (from here on “Cmax, ratio … (90% confidence interval)”) [3, 7] was 1.00 (0.78, 1.29) and the “AUC(0–∞), ratio … (90% confidence interval)” value [3, 8] was 0.95 (0.77, 1.15). For the same molecule, the “C24, ratio … (90% confidence interval)” value [3, 8] was 0.92 (0.74, 1.13), the “Cmax, ratio … (90% confidence interval)” value [3, 8] was 0.99 (0.81, 1.21) and the “AUC(0–∞), ratio … (90% confidence interval)” value [3, 9] was 0.61 (0.47, 0.80). The “C24, ratio … (90% confidence interval)” value [3, 9] was 0.61 (0.47, 0.80), the “Cmax, ratio … (90% confidence interval)” value [3, 9] was 0.63 (0.50, 0.81) and the “AUC(0–∞), ratio … (90% confidence interval)” value [3, 10] was 1.78 (1.36, 2.33). The “C24, ratio … (90% confidence interval)” value [3, 10] was 1.76 (1.33, 2.33), the “Cmax, ratio … (90% confidence interval)” value [3, 10] was 1.70 (1.32, 2.18) and the “AUC(0–∞), ratio … (90% confidence interval)” value [3, 11] was 1.09 (0.84, 1.43). For the same molecule, the “C24, ratio … (90% confidence interval)” value [3, 11] was 1.08 (0.81, 1.42), the “Cmax, ratio … (90% confidence interval)” value [3, 11] was 1.07 (0.83, 1.38) and the “AUC(0–∞), ratio … (90% confidence interval)” value [3, 12] was 0.46 (0.38, 0.56). The “C24, ratio … (90% confidence interval)” value [3, 12] was 0.44 (0.36, 0.54), the “Cmax, ratio … (90% confidence interval)” value [3, 12] was 0.43 (0.35, 0.52) and the “AUC(0–∞), ratio … (90% confidence interval)” value [3, 13] was 2.14 (1.76, 2.61). The “C24, ratio … (90% confidence interval)” value [3, 13] was 2.28 (1.85, 2.81), the “Cmax, ratio … (90% confidence interval)” value [3, 13] was 2.41 (1.97, 2.94) and the “AUC(0–∞), ratio … (90% confidence interval)” value [3, 14] was 0.98 (0.81, 1.20). For the same molecule, the “C24, ratio … (90% confidence interval)” value [3, 14] was 1.00 (0.81, 1.23), the “Cmax, ratio … (90% confidence interval)” value [3, 14] was 1.03 (0.84, 1.26) and the “reduction of plasma dolutegravir AUC(0–∞)” value [3, 15] was 39%. The “reduction of plasma dolutegravir C24” value [3, 15] was 39%, the “reduction of plasma dolutegravir Cmax” value [3, 15] was 37% and the “reduction of plasma dolutegravir AUC(0–∞)” value [3, 16] was 54%. The “reduction of plasma dolutegravir C24” value [3, 16] was 56%, the “reduction of plasma dolutegravir Cmax” value [3, 16] was 57% and the “plasma exposures, dose separation” value ([3]; dolutegravir fasted 2 hours prior to calcium carbonate or ferrous fumarate) was “counteracted the effect”. For the same molecule, the “plasma exposures, co-administration with supplement and a meal” value ([3]; dolutegravir with calcium carbonate or ferrous fumarate, fed (moderate-fat meal)) was “counteracted the effect”, the Tmax ([3]; dolutegravir 50 mg + calcium carbonate 1,200 mg, fed (moderate-fat meal), n = 11) was 3 h and the Tmax ([3]; dolutegravir 50 mg + ferrous fumarate 324 mg, fed (moderate-fat meal), n = 10) was 3.5 h. For the same molecule, the “increase of dolutegravir AUC” value ([3]; in the presence of calcium carbonate) was 78%, the “increase of dolutegravir AUC” value ([3]; in the presence of ferrous fumarate) was 114% and the “effect of co-administration on tmax of dolutegravir” value ([3]; with calcium carbonate or ferrous fumarate) was “no effect”. The “subjects who experienced AEs” value ([4]; Cohort 1 (calcium carbonate)) was 50%, the “subjects who experienced AEs” value ([4]; Cohort 2 (ferrous fumarate)) was 50% and the “severity of all adverse events” value ([4]; both cohorts) was “Grade 1”. For the same molecule, the “changes in mean or median hematology or clinical chemistry values” ([4]; human, in vivo) was “No consistent, treatment-related, or clinically significant changes” and the “changes in vital signs or ECGs” value ([4]; human, in vivo) was “No clinically significant changes”.
